Assay results published in ChEMBL document CHEMBL1122673, “Synthesis of a novel series of (aryloxy)propanolamines: new selective beta 2-blocking agents” (J Med Chem, 1984).

species on record: Cavia porcellus; experiment: (§1) In vitro evaluation on guinea pig trachea. EC50 which is the molar concentration required to give 50% inhibition of the isoproterenol response (1x10E-6M) was determined.; format: functional; conditions: read-out: ED50 (the source's name)
Outline: (§2)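 Isolated guinea pig tracheal spirals were held at 1.50 g initial tension (resting 0.4–0.6 g) in Tyrode at 37 °C, gassed with O2/CO2 95:5, and contracted with acetylcholine 3 × 10^-6 M. Antagonist was added 15 min before Ach. Isoproterenol 3 × 10^-8 to 3 × 10^-6 M was added at maximal contraction.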

| SMILES | EC50 [nM] |
| --- | --- |
| CCCC(=O)Nc1ccc(OCC(O)CNC(C)C)c2c1[C@H]1CCCCC[C@@H]21 (some centres undefined) | 341 |
| CC(C)NCC(O)COc1ccc2ccccc2c1 (centres undefined) | 55 |
| COc1ccc(CCNCC(O)COc2cccc3c2[C@]2(O)CCCCC[C@H]32)cc1OC (some centres undefined) | 7010 |

Continued, values first:

| EC50 [nM] | SMILES |
| --- | --- |
| 1.3 | CC(C)NCC(O)COc1cccc2c1[C@@H]1CCCCC[C@]21O (some centres undefined) |
| 5.49 | CC(C)(C)NCC(O)COc1cccc2c1[C@]1(O)CCCCC[C@H]21 (some centres undefined) |
| 130 | CC(C)NCC(O)COc1cccc2c1[C@]1(O)CCCCC[C@H]21 (some centres undefined) |
| 1380 | CC(C)(C)NCC(O)COc1ccc2c(c1)[C@@H]1CCCCC[C@H]21 (some centres undefined) |
| 1.26 | CC(C)(C)NCC(O)COc1cccc2c1[C@@H]1CCCCC[C@]21O (some centres undefined) |
| 115 | CC(C)(C)NCC(O)COc1cccc2c1[C@]1(O)CCCC[C@H]21 (some centres undefined) |
| 260 | COc1ccc(CCNCC(O)COc2cccc3c2[C@@H]2CCCCC[C@]32O)cc1OC (some centres undefined) |

species on record: Cavia porcellus; experiment: as §1; format: functional, organism-based; conditions: not given
Outline: as §2, with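 “contraction. EC50 came from four points, with ≥4 preparations per group.” for “contraction.”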

| SMILES | EC50 [nM] |
| --- | --- |
| CC(C)NCC(O)COc1ccc2c(c1)[C@@H]1CCCC[C@H]21 (some centres undefined) | 502 |
| CC(C)NCC(O)COc1ccc2c(c1)[C@@H]1CCCCC[C@H]21 (some centres undefined) | 417 |
| COc1ccc(CCNCC(O)COc2cccc3c2[C@@H]2CCCCC[C@H]32)cc1OC (some centres undefined) | 1100 |
| CC(C)NCC(O)COc1cccc2c1[C@@H]1CCCC[C@H]21 (some centres undefined) | 70 |

Second part, the molecule after the results:

| EC50 [nM] | SMILES |
| --- | --- |
| 201 | CC(C)(C)NCC(O)COc1ccc2c(c1)[C@@H]1CCCC[C@H]21 (some centres undefined) |
| 45.7 | CC(C)(C)NCC(O)COc1cccc2c1[C@@H]1CCCCC[C@H]21 (some centres undefined) |
| 2 | CC(C)NCC(O)COc1cccc2c1[C@@H]1CCCCC[C@H]21 (some centres undefined) |

test system: not listed separately; experiment: Compound was determined for heart rate with respect to propanol; format: functional; conditions: not given
Outline: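 Urethane-anesthetized animals (1.25 g/kg ip). Carotid blood pressure was recorded, and heart rate was taken from pulse pressure. Three isoproterenol doses (10 µg/kg iv) set the control mean heart-rate rise and diastolic fall. Antagonist was given as four cumulative iv doses, with isoproterenol 10 min after each. The next dose followed return to baseline. Groups of ≥4 animals.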

| SMILES | Ratio |
| --- | --- |
| CC(C)NCC(O)COc1cccc2c1[C@@H]1CCCCC[C@]21O (some centres undefined) | 0.8 |
| CC(C)NCC(O)COc1ccc2c(c1)[C@@H]1CCCCC[C@H]21 (some centres undefined) | 0.02 |
| CC(C)(C)NCC(O)COc1cccc2c1[C@]1(O)CCCCC[C@H]21 (some centres undefined) | 0.08 |
| CC(C)(C)NCC(O)COc1cccc2c1[C@@H]1CCCCC[C@H]21 (some centres undefined) | 0.57 |
| CC(C)(C)NCC(O)COc1cccc2c1[C@@H]1CCCCC[C@]21O (some centres undefined) | 0.42 |
| CC(C)NCC(O)COc1cccc2c1[C@@H]1CCCCC[C@H]21 (some centres undefined) | 0.46 |
| COc1ccc(CCNCC(O)COc2cccc3c2[C@@H]2CCCCC[C@]32O)cc1OC (some centres undefined) | 0.68 |
